pEC50: −log10 of the molar value. One block for each compound: values may come before it. Residues, ends and D or L forms follow the SMILES beside them.
Key:
[1] = molecular target: recombinant human His-tagged CD13 (Homo sapiens, UniProt P15144); assay: CD13 enzymatic activity assay; format: biochemical
[2] = molecular target: αvβ3 (Homo sapiens, UniProt P05106+P06756); assay: Integrin competitive binding assay with CisoDGRC-peroxidase
[3] = cited from earlier work
[4] = tested on: WEHI-164 fibrosarcoma; assay: Anti-tumor activity in the WEHI-164 fibrosarcoma model; format: in vivo, BALB/c female mice; details: dose-escalation, i.v.
Procedure, shortened: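 Female BALB/c mice, 6–7 weeks old, received 1.5 × 10^6 WEHI-164 cells s.c. in the left flank. On day 5, mice got single i.v. doses of TNF-loaded gold nanoparticles (1–4 or 9–16 bioactive TNF molecules/nanoparticle) in 0.9% NaCl with 100 µg/mL HSA. Tumors were measured with calipers and volumes from day 5 to day 9 were normalized to day 5. Data are mean ± SE from 1–7 independent experiments, 6 mice each.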

CD13 inhibition efficiency relative to NGR-2C(Y) ([1]; enzyme inhibition, 30 min at 37 °C): 5–6 fold | Binding efficiency to CD13 relative to CNGRC (NGR-2C) and c(CNGRGG) (N3) ([1]; recombinant soluble CD13, enzyme binding and inhibition experiments): 6–10 fold | pEC50 [2]: 5.00
Compound: N=C(N)NCCC[C@@H]1NC(=O)CNC(=O)[C@H](CC(N)=O)NC(=O)CNC(=O)[C@H](CS)NC(=O)CNC1=O [N1, c(CGNGRG)] (cyclo(CGNGRG))

Compound: CNGRC (disulfide) [NGR-2C]
Half-life of asparagine (deamidation) [3]: 3 to 4 h

Compound: CNGRCG-TNF (disulfide) [NGR-TNF]
Shape of dose-response curve (tumor growth day 5 to day 9) [4]: U-shaped dose-response curve
